The source of these data is paper PMC12011195 (ACS chemical biology, 2024).

Assay [1] has as its system FXN expression in patient-derived cells. To be noted: wide array of patient-derived cells; cited from earlier work.
Assay [2] has as its system FXN mRNA in GM15850 cells. In words: Co-treatment of SynGRs with BET-binding ligands, FXN mRNA in GM15850 cells. It counts as cell-based, human. The following applies: SynGR1 1 h, then ligand 0.5 μM for 23 h. In short, it runs like this:
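Patient-derived GM15850 lymphoblasts in RPMI with 15% FBS; compounds dissolved in DMSO. Test compound (1 mM stock, increasing concentrations) added for 1 h, then pan-BET, BD1- or BD2-selective BET ligand at 0.5 μM for 23 h. RNA purified with DNase treatment; cDNA from 400 ng RNA; SYBR qPCR on 100 ng cDNA with FXN and TBP primers; normalised to 0.1% DMSO control.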

For `Cc1sc2c(c1C)C(c1ccc(Cl)cc1)=N[C@@H](CC(=O)NCCOCCOCCOCCOCCOCCOCCC(=O)NCCCN(C)CCCNC(=O)CCNC(=O)c1nc(NC(=O)CCNC(=O)c3cc(NC(=O)c4nc(NC(=O)CCNC(=O)c5cc(NC(=O)c6nccn6C)cn5C)cn4C)cn3C)cn1C)c1nnc(C)n1-2` [SynGR1], the FXN protein levels result in assay [1] is “restoring FXN protein levels”. As to `COCc1nc2cnc3cc(-c4c(C)noc4C)c(OC[C@H]4CCNC4)cc3c2n1[C@H](C)c1ccccc1` [GSK778], the “effect of co-treatment with BET ligand on FXN expression activity of SynGR1” value in assay [2] is recorded as “further stimulated the activity”.
